Laboratory results: ChEMBL document CHEMBL3868584, “Cerasoidine, a Bis-aporphine Alkaloid Isolated from Polyalthia cerasoides during Screening for Wnt Signal Inhibitors” (J Nat Prod, 2016)
Calls of active or inactive are those of the source. No cut-off for these calls is given here.

Key:
[1] = Inhibition of Wnt signalling in human STF/293 cells assessed as suppression of TCF/beta-catenin-mediated transcriptional activity after 24 hrs by superTOPflash reporter gene assay; format: cell-based; details: STF/293, 24 h
[2] = Cytotoxicity against human STF/293 cells assessed as reduction in cell viability at 2 to 10 uM after 24 hrs by fluorescein diacetate based assay; format: toxicity; details: hek293, 24 h
[3] = Inhibition of Wnt signalling in human STF/293 cells assessed as decrease in c-myc levels after 24 hrs by Western blot analysis; format: cell-based
How it was run: (§1)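 STF/293 cells were exposed to the test agent and lysed. Lysates were immunoblotted for β-catenin, c-myc and PPARδ, with β-actin as the protein loading control.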

[4] = Cytotoxicity against human STF/293 cells assessed as reduction in cell viability at 0.5 to 2 uM after 24 hrs by fluorescein diacetate based assay; format: toxicity; details: hek293, 24 h
[5] = Inhibition of Wnt signalling in human STF/293 cells assessed as decrease in beta-catenin levels after 24 hrs by Western blot analysis; format: cell-based; how it was run: as §1
[6] = Inhibition of Wnt signalling in human STF/293 cells assessed as decrease in PPARdelta levels after 24 hrs by Western blot analysis; format: cell-based; how it was run: as §1
[7] = Inhibition of Wnt signalling in human SW480 cells assessed as decrease in c-myc level after 24 hrs by Western blot analysis; format: cell-based
How it was run: (§2)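 SW480 colon cancer cells were treated, then whole, cytoplasmic and nuclear lysates were prepared. These were immunoblotted with anti-β-catenin and anti-c-myc antibodies. β-Actin served as the cytoplasmic fraction control and histone H1 as the nuclear fraction control.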

[8] = Cytotoxicity against human STF/293 cells assessed as reduction in cell viability at 10 to 40 uM after 24 hrs by fluorescein diacetate based assay; format: toxicity; details: hek293, 24 h
[9] = Inhibition of Wnt signalling in human SW480 cells assessed as decrease in beta-catenin level in nucleus at 20 to 60 uM after 24 hrs by Western blot analysis; format: cell-based; how it was run: as §2

Structure (SMILES) | IC50 [1] [µM] | Activity [2] | Activity [4] | also measured
COc1cc2c(cc1O)CCn1c-2cc2ccc(O)c(OC)c2c1=O | 8.7 | Non-Toxic |  | 
O=C1c2ccccc2-c2c3c(cc4ccnc1c24)OCO3 [LIRIODENINE] | 0.6 |  | Non-Toxic | inhibition [3]: Dose-dependent effect; inhibition [5]: Dose-dependent effect; inhibition [6]: Dose-dependent effect
COc1ccc2c(c1)c(-c1c3c4c(cc5c(c4c4ccc(OC)cc14)OCO5)CCN3)c1c3c(cc4c(c32)OCO4)CCN1 [BIDEBILINE E] | 20.2 |  |  | inhibition [7]: Dose-dependent effect; Activity [8]: Non-Toxic; inhibition [9]: Active
COc1cc2c(cc1OC)-c1cc3ccc(OC)c(OC)c3c(=O)n1CC2 | 0.6 |  | Non-Toxic | 
COc1ccc2c(c1)C(=O)c1nccc3cc4c(c-2c13)OCO4 [ATHEROSPERMIDINE] | 7.1 | Non-Toxic |  | 
